Screening results deposited in PubChem BioAssay by several laboratories.
ADAM10 inh: inhibits human ADAM10. O14672. 0.62% of 370,000 active. recombinant ADAM10, EDANS/DABCYL FRET peptide cleavage, 3 h. inhibition, % at 7 µM;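 active = inhibition above a per-campaign cutoff equal to the mean of compounds falling between control-based bounds plus 3 SD, cut at about 20% in these data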;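 note: 0% = DMSO wells while the 100% control is not disclosed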
Target sequence (O14672 214-748 limits assumed): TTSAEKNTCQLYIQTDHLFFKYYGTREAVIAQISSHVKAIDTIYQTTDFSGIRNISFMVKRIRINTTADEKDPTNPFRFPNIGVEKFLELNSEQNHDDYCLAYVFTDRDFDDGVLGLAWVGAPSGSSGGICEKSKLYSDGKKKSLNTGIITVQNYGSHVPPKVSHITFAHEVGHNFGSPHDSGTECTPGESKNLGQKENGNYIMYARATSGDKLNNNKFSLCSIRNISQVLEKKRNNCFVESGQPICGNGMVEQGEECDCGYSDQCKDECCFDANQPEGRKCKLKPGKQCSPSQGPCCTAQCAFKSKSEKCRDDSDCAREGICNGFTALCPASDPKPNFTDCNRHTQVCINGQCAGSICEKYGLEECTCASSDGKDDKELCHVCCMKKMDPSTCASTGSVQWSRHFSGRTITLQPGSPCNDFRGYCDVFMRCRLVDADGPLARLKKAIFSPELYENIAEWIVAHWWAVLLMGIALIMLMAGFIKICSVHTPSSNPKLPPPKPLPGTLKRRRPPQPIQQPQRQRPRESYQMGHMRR
ADAM17 inh: inhibits human ADAM17 | recombinant ADAM17, EDANS/DABCYL FRET peptide cleavage | inhibition, % at 6.95 µM | 0.83% of 370,000 active | AID 720648;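 active = inhibition above the mean of compounds lying between control limits plus 3 SD, set per campaign, cut at about 8.5% in these data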;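 note: 0% = DMSO-only wells as the low control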
FAS TE block: FAS thioesterase (human) inhibition; P49327; recombinant FAS-TE, OMFH fluorogenic substrate, fluorescence endpoint; 0.67% of 360,000 active; AID 602261; inhibition, % at 15 µM;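 active = compounds whose normalised, plate-corrected inhibition of enzyme fluorescence in the single-dose primary screen is 50% or more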;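 note: 0% = DMSO with enzyme and 100% = substrate without enzyme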
CaV13 FRET inh: Primary screen for inhibitors of IQ motif and Ca2+-dependent inactivation inhibitor domain binding in CACNA1D, Förster resonance energy transfer in living cells, …; HEK cells, CFP/YFP FRET ICDI-IQ, plate reader, 10 min; percent FRET-ratio fall versus neutral wells; 0.098% of 340,000 active; inhibition, % at 12.3 µM;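 active = mean replicate inhibition of at least 30% and at least 1% of replicates passing that level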;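 note: 0% = median of the neutral control wells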
CendR NRP1 mod: modulators of CendR peptide binding to human neuropilin-1. O14786. FAM-RPARPAR peptide binding to NRP-1, fluorescence polarization. inhibition, % at 25 µM. 0.85% of 360,000 active;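 active = inhibition or corrected inhibition above about 18%, plus a signal ratio from 0.5 to 1.5, limit read from the data, passing the limit was not always enough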
Arrestin-AP2 inh: human beta-arrestin and AP2 interaction inhibition; FITC-arrestin peptide / GST-AP2 beads, flow cytometry; AP2 beta2 appendage carries R879A mutation; inhibition, % at 10 µM; 0.31% of 340,000 active;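 active = inhibition above a set limit, near 3 SD of compounds lacking own fluorescence, cut at about 54% in these data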;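 note: plate controls were DMSO wells for no effect and 5 µM unlabelled arrestin peptide for full effect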
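Test system: GST-tagged AP2 beta2-adaptin appendage (R879A) on 4 µm glutathione beads; also added: fluorescein-tagged arrestin peptide at 50 nM final; timing: 12 min plus 1 h, RT; signal: flow cytometry, FL1 (488/535 nm); read-out: percent drop in bead-associated FITC signal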
Numbers without * were called inactive; i = inactive; nt = no result given; + = active, no number. Hits are enriched below; roughly 2.9% of the tested compounds scored in any of these assays.

SMILES	ADAM10 inh	ADAM17 inh	FAS TE block	CaV13 FRET inh	CendR NRP1 mod	Arrestin-AP2 inh
COc1ccccc1OCC(=O)NNC(=O)CSC(=S)N1CCCC1	-1	1	-6	-2	24*	-12
CC(=O)Nc1ccc(S(=O)(=O)NCCC(=O)NCCCc2ccccc2)cc1	-12	1	-4	-2	22*	1
CCN1CCN(C(=O)c2ccc3c(=O)n(Cc4ccccc4OC)c(=S)[nH]c3c2)CC1	3	-5	-6	-3	6	-6
C=CCc1c(OC(C)=O)c2ccccc2n(C)c1=O	-16	-3	-10	-5	25*	-4
O=C(COc1ccc(Cl)cc1)NCc1nnc(SCC(=O)NCCc2ccccc2)o1	0	-3	0	-5	20*	-2
CCN(CC)c1ccc(C=NNC(=O)c2cc(-c3ccc(C)c(C)c3)n[nH]2)c(O)c1	-12	-2	nt	nt	nt	nt
CC(NC1=CC(=O)c2cccnc2C1=O)C(O)c1ccccc1 (stereo not given)	-96	-27	22	-7	36*	-2
Cn1c(=NC(=O)COc2ccccc2)sc2ccccc21	-5	0	2	-1	26*	-17
CC(c1nc2ccccc2[nH]1)n1c(=O)c(-c2ccco2)nc2ccccc21 (stereo not given)	-25	-8	nt	-6	-83	nt
Cc1ccc(C)c(N=Nc2ccc(O)c3ncccc23)c1	10	0	12	-5	0	103*
Cc1ccc(N2CC(C(=O)OCc3nnc(-c4ccccc4)o3)CC2=O)cc1 (stereo not given)	-3	-1	-2	-12	-3	-13
CCCCNC(=O)C[C@H]1C[C@@]2(C(=O)OC)C(=C[C@H](C(C)C)O[C@@H]2C2CC2)N(CCc2ccc(OC)c(OC)c2)C1=O	-4	-4	nt	nt	nt	nt
CCN(CC)C(=O)C1=C(C)N(CCC2=CCCCC2)C(=O)C(CC(=O)NCCCCc2ccccc2)C1 (stereo not given)	1	5	4	-9	-2	nt
CCCCCCC12Cc3cc(OC)c(OC)cc3C(O1)c1c(cc(C)oc1=O)O2 (stereo not given)	-18	-7	nt	-5	nt	nt
COc1cc(NCCCC(C)N)c2ncccc2c1 (stereo not given)	-10	-4	23	-6	44*	23
CC(C)[C@H](NC(=O)N1CCOCC1)C(=O)N1CCC[C@H]1C(=O)NCc1ccccc1	-9	-2	nt	nt	nt	nt
Cc1c2c(n3c(nc4ccccc43)c1C#N)N(CCN1CCOCC1)CC2	i	-231	2	+	-12	-7
Cc1cc(N2CCOCC2)c2c(N)cc(C)c(C)c2n1	4	-4	-4	nt	22*	-2
Cc1ccc(C)c(S(=O)(=O)N(C)c2ccc(OC(=O)C3CCN(C(=O)Nc4ccccc4)CC3)cc2)c1	3	7	23	-5	25*	-9
Cc1cccc(Oc2sc(C(=O)c3ccccc3)c(N)c2C#N)c1	11	7	27	-1	31*	-4
COc1cc(CCC(N)c2cccc(O)c2)cc(OC)c1OC (stereo not given)	-7	-6	-3	-6	26*	6
COc1ccc(/C=C/C(=O)O)cc1S(=O)(=O)Nc1ccc2c(c1)OCO2	1	-1	-2	2	26*	6
Cc1ccccc1NC(=S)N1CCCC(c2nc3ccccc3[nH]2)C1 (stereo not given)	-5	-1	-5	-3	23*	5
COc1ccc(-c2c(C#N)c(SCc3c(C)noc3C)nc3c2C(=O)CC(C)(C)C3)cc1	6	-2	33	-8	-5	1
O=C(NNC(=O)C1CCN(Cc2ccccc2)CC1)c1cccc(Cl)c1	10	3	-9	-2	23*	0
SMILES	ADAM10 inh	ADAM17 inh	FAS TE block	CaV13 FRET inh	CendR NRP1 mod	Arrestin-AP2 inh
COc1ccc(CCNC(=O)Nc2nc(C(N)C3CCCCC3)cs2)cc1OC (stereo not given)	-5	-5	-4	-6	17*	nt
Cn1c(=O)n(C)c2cc([N+](=O)[O-])c(N3CCN(S(=O)(=O)c4ccc5ccccc5c4)CC3)cc21	-4	0	66*	nt	-5	29
CN=C1NC(=O)/C(=C\c2cc(C)n(-c3ccccc3F)c2C)S1	-8	0	nt	nt	nt	nt
CN(Cc1ccccc1)c1nc(N)c([N+](=O)[O-])c(NCc2ccccc2)n1	-1	-3	36	-7	22*	4
COc1ccc(CC(=O)OCC(=O)Nc2ccc3[nH]c(=O)[nH]c3c2)cc1OC	9	-1	-5	-12	-2	nt
O=C(NNC(=O)c1ccccc1Cl)c1cccnc1	9	1	-4	-2	23*	-6
FC(F)(F)c1cc(C(F)(F)F)c2ccc(Oc3ccccc3)nc2n1	-7	-4	8	-9	33*	5
COC(=O)C1=C(C)N(Cc2ccccc2C(F)(F)F)C(=NCc2ccc(C(F)(F)F)cc2)NC1CCc1ccccc1 (stereo not given)	-5	3	nt	-5	nt	nt
COC(=O)c1[nH]c2cc(OC)ccc2c1NC(=O)c1ccc2c(c1)OCO2	-62	-31	6	-3	21*	-1
O=C(CN(CCc1ccccc1)S(=O)(=O)c1ccc(Cl)s1)N1CCOCC1	-12	-3	nt	nt	nt	nt
COC(=O)[C@@]12C[C@@H](CC(=O)NCc3cccc4ccccc34)C(=O)N(Cc3ccco3)C1=CCC(C)(C)C2	16	6	nt	-4	4	nt
CC(OC(=O)c1cc(Br)ccc1O)C(=O)Nc1ccc(S(=O)(=O)N2CCCC2)cc1 (stereo not given)	5	1	24	-6	25*	8
O=C1NC[C@@H](CCCCN2C[C@H](Cc3ccc(O)cc3)N(Cc3ccccc3)C(=O)C2=O)N(CCc2ccc(O)cc2)C1=O	-4	1	-11	-10	14	nt
CCC1=NN(C(=O)Cc2ccc([N+](=O)[O-])cc2)C(O)(C(C)(C)C)C1 (stereo not given)	-2	-5	4	-4	-14	5
O=C(CN1CCN(C(=O)CNC(=O)c2ccc(N3CCCC3=O)cc2)CC1)Nc1cccc(F)c1	-26	-3	-9	-6	-1	nt
O=C1NC[C@H](CCCCN2C[C@H](Cc3ccc(O)cc3)N(CCC3CCCCC3)C(=O)C2=O)N(CCc2ccc(O)cc2)C1=O	-7	-4	-2	-4	-6	nt
CC1(C(=O)Nc2ccc3c(c2)OCCO3)CCC(=O)N1CCOc1ccccc1 (stereo not given)	-17	-5	-11	-11	4	nt
